Assay outcomes: PubChem, The Scripps Research Institute Molecular Screening Center
OX1R antag-1: blocks the human orexin 1 receptor; OX1R-expressing cells, FRET antagonist read-out; inhibition, % at 6.6 µM; actives 1.8% (n = 330,000); in the data active = inhibition mostly above about 38%, no sharp cut-off; inactive = mostly below about 40%;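 also: 0% = agonist challenge alone and 100% = reference antagonist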
OX1R antag-2: blocks the human orexin 1 receptor; actives 0.43% (n = 330,000); AID 434989; inhibition, % at 5 µM; O43613; CHO/OX1R cells, Fluo-8 calcium fluorescence, orexin A;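 active = inhibition above its plate's threshold, mean inhibition of all tested compounds on the plate plus 3 SD, cut at about 37% in these data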;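 also: 0% = orexin A challenge wells and 100% = SB-334867-A antagonist wells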
GPR7 antagonist: antagonists of human GPR7 (neuropeptides B/W receptor 1); inhibition, % at 4.4 µM; GPR7-expressing cells, fluorescence antagonist assay; P48145; actives 1.1% (n = 290,000); in the data active = inhibition above about 16%, passing the limit was not always enough;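 also: cells stimulated with the agonist NPW; 0% = agonist with vehicle and 100% = vehicle without agonist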
Target sequence (P48145 whole entry, looked up): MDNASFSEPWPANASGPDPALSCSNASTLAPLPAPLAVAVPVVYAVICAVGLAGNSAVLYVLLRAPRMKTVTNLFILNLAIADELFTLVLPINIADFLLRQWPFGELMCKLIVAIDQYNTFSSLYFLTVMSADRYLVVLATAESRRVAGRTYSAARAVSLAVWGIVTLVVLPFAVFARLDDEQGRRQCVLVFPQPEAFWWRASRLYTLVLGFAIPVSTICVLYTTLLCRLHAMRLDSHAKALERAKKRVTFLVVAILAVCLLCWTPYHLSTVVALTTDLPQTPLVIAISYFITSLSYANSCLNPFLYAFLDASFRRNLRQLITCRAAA
CHO parental Ca: counter-screen for OX1R antagonists: effect in parental CHO cells. parental CHO-K1, ATP-induced calcium, Fluo-8 fluorescence. inhibition, % at 5.6 µM. actives 0.63% (n = 330,000). AID 463079;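 active = inhibition above that plate's mean sample inhibition plus 3 SD, cut at about 26% in these data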;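 also: 0% = ATP-challenged DMSO wells and 100% = DMSO wells without ATP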
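Test system: parental CHO cells; detection: calcium-sensitive Fluo-8 fluorescence; evaluation: percent inhibition of calcium signal; also added: ATP as calcium-mobilizing challenge; repeats: one well per compound; control set: ATP-challenged DMSO wells low, unchallenged DMSO wells high; compound: single nominal dose of 5.6 µM per compound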
TAAR1 antag: antagonists of human TAAR1; actives 1.5% (n = 360,000); AID 624466; inhibition, % at 3 µM; CHO RD-HGA16 TAAR1, Fluo-8 calcium fluorescence, antagonist; Q96RJ0;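 active = inhibition above a per-plate cutoff, the mean inhibition of test compounds on that plate plus 3 SD, cut at about 49% in these data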;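 also: 0% = DMSO plus EC80 beta-PEA response and 100% = DMSO alone without agonist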
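test system = CHO RD-HGA16 cells bearing hTAAR1 | replication = singlicate | controls = DMSO-only wells and EC80 β-PEA-stimulated wells | reagent = EC80 β-phenethylamine stimulus | read-out basis = percent inhibition of PEA-evoked calcium signal, max/basal emission ratio | schedule = seeding 17-24 h prior, 75-min 37 °C, 30-min RT dye loading | signal = kinetic Fluo-8 calcium fluorescence measurement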
TAAR1 ag: agonists of human TAAR1; CHO RD-HGA16 TAAR1, Fluo-8 calcium fluorescence; vehicle wells 0%, saturating PEA agonist 100%; actives 0.99% (n = 360,000); activation, % at 3 µM; Q96RJ0;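 active = activation above the mean activation of all test compounds in the run plus 3 SD, cut at about 38% in these data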
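Test system: RD-HGA16 (CHO) cells co-expressing Gα16 and hTAAR1 / Benchmarks: DMSO vehicle as 0%, PEA at EC100 as 100% / Repeats: no replicates (n 1) / Measure: % activation from peak over basal fluorescence ratio, DMSO-to-PEA scaled / Timing: 17-24 h plating, Fluo-8 75 min 37 °C, 30 min RT / Technique: kinetic Fluo-8 calcium fluorescence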
* marks the source's active call; other numbers are inactive results; . = no result shown. This is a sample that favours compounds with a hit; in the whole collection about 4.6% have one here.

SMILES	OX1R antag-1	OX1R antag-2	GPR7 antagonist	CHO parental Ca	TAAR1 antag	TAAR1 ag
COc1ccc(OC)c(NC(=O)c2ccccc2NS(=O)(=O)c2cccc3cccnc23)c1	64*	6	-16	-9	-5	2
Cc1ccc2c(c1)nnn2C1CCN(S(=O)(=O)c2ccc(C(=O)O)cc2)CC1	5	-4	-12	-4	-2	-1
Cc1c(NC(=O)c2ccc3c(c2)OCO3)cccc1-c1nc2ccccc2o1	52*	-5	9	-25	17	9
O=C1Nc2ccc(Cl)cc2[C@@](C#CC2CC2)(C(F)(F)F)O1	20	14	-24	48*	.	.
CC(C)[C@@H]1Cc2[nH][nH]c(=O)c2[C@H](c2ccc(F)cc2)O1	.	.	.	.	15	2
O=Cc1ccc(/C=C2\c3ccccc3C(=O)N2c2ccccc2)o1	.	.	.	.	2	1
COc1ccc(CN2C(=O)C(CC(=O)NCc3ccco3)CC(C(=O)N3CCOCC3)=C2C)cc1 (stereo not given)	.	.	.	.	-7	0
C#CCN1CC(COCCCC)Oc2cccc(Oc3ccc(C(C)(C)C)c(C)c3)c2S1(=O)=O (stereo not given)	.	.	.	.	-6	-1
C=CCN1C(=O)c2n[nH]c(COC)c2C1c1ccc(Br)cc1 (stereo not given)	.	.	.	.	-2	1
CC(Oc1ccccc1)C(=O)N=C1SC2CS(=O)(=O)CC2N1CCc1ccccc1 (stereo not given)	-1	-23	-11	-1	17	3
COc1cccc(-n2nnnc2S(C)(=O)=O)c1	10	-1	28*	19	.	.
CCN(CC)C(=O)CN(c1cc(Cl)ccc1OC)S(=O)(=O)c1ccc(C)c([N+](=O)[O-])c1	74*	39	12	3	19	-1
CC(=O)c1cccc(NC(=O)CN(C)S(=O)(=O)c2cccc3nsnc23)c1	44*	-67	2	-20	-12	5
COC(=O)[C@]12CCCCC=C1N(Cc1ccc3c(c1)OCO3)C(=O)[C@H](CC(=O)NCC1CCCCC1)C2	.	.	.	.	50*	6
CC(CNC(=O)Cn1ccc2cc(S(=O)(=O)N3CCCC3)ccc21)c1ccccc1 (stereo not given)	43*	15	-3	-20	-15	9
COC(=O)c1cc(=O)nc(NN=Cc2ccccc2O)s1	.	.	.	.	8	0
CC1(c2nnnn2-c2ccc3c(c2)OCCO3)CCC(=O)N1Cc1cccnc1 (stereo not given)	.	.	.	.	-10	5
CCOC(=O)C1=C(C)Nc2ccccc2N/C1=N\S(=O)(=O)c1ccc(Cl)cc1	30*	6	.	-1	32	8
CC1Cc2ccccc2N1C(=O)c1cccnc1 (stereo not given)	10	0	-8	-7	20	5
Cc1ccc(NC(=O)CCc2ccc(C)o2)cc1	8	-16	-7	-9	-10	-1
COc1ccc(N(CC(=O)NCc2ccccc2C)S(=O)(=O)c2ccccc2[N+](=O)[O-])c(OC)c1	64*	14	14	-17	22	5
COc1cccc(CNC(=O)[C@H]2CCCN2C(=O)[C@H]2CCCN2C(=O)c2ccc(C)cc2)c1	.	.	.	.	-32	7
CC(C)NC(=O)c1cc(C2CCCCN2C(=O)OCCF)on1 (stereo not given)	.	.	.	.	15	1
Cc1cc(C)n2nc(CC#N)c(C#N)c2n1	27	8	1	4	5	0
CCOc1cccc2cc(-c3nnc(NCc4ccco4)s3)c(=O)oc12	46*	-1	4	-13	25	4
SMILES	OX1R antag-1	OX1R antag-2	GPR7 antagonist	CHO parental Ca	TAAR1 antag	TAAR1 ag
O=C(CCC(=O)N1CCSc2ccccc21)Nc1cccc(F)c1	-1	-12	-1	-1	6	7
CNc1ccc(S(=O)(=O)NC)cc1[N+](=O)[O-]	64	-12	-13	2	3	6
Cc1ccc(N(CC(=O)NCc2ccc3c(c2)OCO3)S(=O)(=O)c2c(C)noc2C)cc1	60*	-8	-8	-20	-26	-1
CCOC(=O)c1c(C)[nH]c(C)c1S(=O)(=O)NCc1ccccc1C	50*	13	-9	2	-14	0
CN(C(=O)COC(=O)c1cc([N+](=O)[O-])ccc1Cl)c1ccccc1	66*	-12	-9	-20	-18	5
C[C@H]1CN([C@@H](C)CO)C(=O)CCCn2cc(nn2)CO[C@@H]1CN(C)S(=O)(=O)c1ccc(F)cc1	.	.	.	.	11	1
Cc1cccn2cc(CCNS(=O)(=O)c3ccc([N+](=O)[O-])cc3)nc12	26	-15	-6	-5	-3	1
